# Reference: ChEMBL document CHEMBL3875205, “Macrocyclic MEK1/2 inhibitor with efficacy in a mouse model of cardiomyopathy caused by lamin A/C gene mutation” (Bioorg Med Chem, 2017)
# Columns and labels:
# [1] = Effect on body mass in LmnaH222P/H222P mouse model of cardiomyopathy at 3 mg/kg/day, po administered 6 days per week via gavage starting from 14 weeks of age up to 20 weeks of age (reference value: 23.19 +/- 0.43); format: ADME, organism-based, Heart; settings: in vivo
# [2] = Effect on body mass in LmnaH222P/H222P mouse model of cardiomyopathy at 6 mg/kg/day, po administered 6 days per week via gavage starting from 14 weeks of age up to 20 weeks of age (reference value: 23.19 +/- 0.43); format: ADME, organism-based, Heart; settings: in vivo
# Mus musculus [3] = experiment: Toxicity in LmnaH222P/H222P mouse model of cardiomyopathy assessed as serum alkaline phosphatase activity at 3 mg/kg/day, po administered 6 days per week via gavage starting from 14 weeks of age up to 20 weeks of age (reference value: 91.5 +/- 6.99 U/L); format: organism-based, Heart; settings: in vivo
# Mus musculus [4] = experiment: Toxicity in LmnaH222P/H222P mouse model of cardiomyopathy assessed as serum alkaline phosphatase activity at 6 mg/kg/day, po administered 6 days per week via gavage starting from 14 weeks of age up to 20 weeks of age (reference value: 91.5 +/- 6.99 U/L); format: organism-based, Heart; settings: in vivo
# Mus musculus [5] = experiment: Toxicity in LmnaH222P/H222P mouse model of cardiomyopathy assessed as serum alanine aminotransferase activity at 3 mg/kg/day, po administered 6 days per week via gavage starting from 14 weeks of age up to 20 weeks of age (reference value: 56 +/- 10.55 U/L); format: organism-based, Heart; settings: in vivo
# Mus musculus [6] = experiment: Toxicity in LmnaH222P/H222P mouse model of cardiomyopathy assessed as serum alanine aminotransferase activity at 6 mg/kg/day, po administered 6 days per week via gavage starting from 14 weeks of age up to 20 weeks of age (reference value: 56 +/- 10.55 U/L); format: organism-based, Heart; settings: in vivo
# Mus musculus [7] = experiment: Toxicity in LmnaH222P/H222P mouse model of cardiomyopathy assessed as total bilirubin content in serum at 3 mg/kg/day, po administered 6 days per week via gavage starting from 14 weeks of age up to 20 weeks of age (reference value: 0.36 +/- 0.02 mg/L); format: organism-based, Heart; settings: in vivo
# Mus musculus [8] = experiment: Toxicity in LmnaH222P/H222P mouse model of cardiomyopathy assessed as total bilirubin content in serum at 6 mg/kg/day, po administered 6 days per week via gavage starting from 14 weeks of age up to 20 weeks of age (reference value: 0.36 +/- 0.02 mg/L); format: organism-based, Heart; settings: in vivo
# Mus musculus [9] = experiment: Toxicity in LmnaH222P/H222P mouse model of cardiomyopathy assessed as serum amylase activity at 3 mg/kg/day, po administered 6 days per week via gavage starting from 14 weeks of age up to 20 weeks of age (reference value: 1102 +/- 53.63 U/L); format: organism-based, Heart; settings: in vivo
# Mus musculus [10] = experiment: Toxicity in LmnaH222P/H222P mouse model of cardiomyopathy assessed as serum amylase activity at 6 mg/kg/day, po administered 6 days per week via gavage starting from 14 weeks of age up to 20 weeks of age (reference value: 1102 +/- 53.63 U/L); format: organism-based, Heart; settings: in vivo
# Mus musculus [11] = experiment: Toxicity in LmnaH222P/H222P mouse model of cardiomyopathy assessed as blood urea nitrogen level at 3 mg/kg/day, po administered 6 days per week via gavage starting from 14 weeks of age up to 20 weeks of age (reference value: 17.98 +/- 0.94 mg/dl); format: organism-based, Heart; settings: in vivo
# Mus musculus [12] = experiment: Toxicity in LmnaH222P/H222P mouse model of cardiomyopathy assessed as blood urea nitrogen level at 6 mg/kg/day, po administered 6 days per week via gavage starting from 14 weeks of age up to 20 weeks of age (reference value: 17.98 +/- 0.94 mg/dl); format: organism-based, Heart; settings: in vivo
# Mus musculus [13] = experiment: Toxicity in LmnaH222P/H222P mouse model of cardiomyopathy assessed as serum creatinine level at 3 mg/kg/day, po administered 6 days per week via gavage starting from 14 weeks of age up to 20 weeks of age (reference value: 0.45 +/- 0.01 mg/dl); format: organism-based, Heart; settings: in vivo
# Mus musculus [14] = experiment: Toxicity in LmnaH222P/H222P mouse model of cardiomyopathy assessed as serum creatinine level at 6 mg/kg/day, po administered 6 days per week via gavage starting from 14 weeks of age up to 20 weeks of age (reference value: 0.45 +/- 0.01 mg/dl); format: organism-based, Heart; settings: in vivo
# Mus musculus [15] = experiment: Toxicity in LmnaH222P/H222P mouse model of cardiomyopathy assessed as ratio of blood urea nitrogen to serum creatinine at 3 mg/kg/day, po administered 6 days per week via gavage starting from 14 weeks of age up to 20 weeks of age (reference value: 20.14 +/- 1.25); format: organism-based, Heart; settings: in vivo
# Mus musculus [16] = experiment: Toxicity in LmnaH222P/H222P mouse model of cardiomyopathy assessed as ratio of blood urea nitrogen to serum creatinine at 6 mg/kg/day, po administered 6 days per week via gavage starting from 14 weeks of age up to 20 weeks of age (reference value: 20.14 +/- 1.25); format: organism-based, Heart; settings: in vivo
# Mus musculus [17] = experiment: Hepatotoxicity in LmnaH222P/H222P mouse model of cardiomyopathy assessed as hepatocyte necrosis at 3 to 6 mg/kg/day, po administered 6 days per week via gavage starting from 14 weeks of age up to 20 weeks of age by hematoxylin and eosin staining based assay; format: toxicity, organism-based; settings: hepatocytes
# In short: (§1)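 Liver, kidney and spleen from male Lmna H222P/H222P mice given vehicle or 3 or 6 mg/kg/day by gavage 6 days/week from 14 to 20 weeks. Tissues were fixed in 4% formaldehyde for 48 h, paraffin-embedded, sectioned at 5 μm and stained with hematoxylin and eosin. Findings were recorded for each individual sample.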
# Mus musculus [18] = experiment: Hepatotoxicity in LmnaH222P/H222P mouse model of cardiomyopathy assessed as inflammation at 3 to 6 mg/kg/day, po administered 6 days per week via gavage starting from 14 weeks of age up to 20 weeks of age by hematoxylin and eosin staining based assay; format: toxicity, organism-based; settings: in vivo; in short: as §1
# Mus musculus [19] = experiment: Hepatotoxicity in LmnaH222P/H222P mouse model of cardiomyopathy assessed as cholestasis at 3 to 6 mg/kg/day, po administered 6 days per week via gavage starting from 14 weeks of age up to 20 weeks of age by hematoxylin and eosin staining based assay; format: toxicity, organism-based; settings: in vivo; in short: as §1
# Mus musculus [20] = experiment: Nephrotoxicity in LmnaH222P/H222P mouse model of cardiomyopathy assessed as glomeruli abnormalities at 3 to 6 mg/kg/day, po administered 6 days per week via gavage starting from 14 weeks of age up to 20 weeks of age by hematoxylin and eosin staining based assay; format: toxicity, organism-based; settings: in vivo; in short: as §1
# Mus musculus [21] = experiment: Nephrotoxicity in LmnaH222P/H222P mouse model of cardiomyopathy assessed as interstitial nephritis at 3 to 6 mg/kg/day, po administered 6 days per week via gavage starting from 14 weeks of age up to 20 weeks of age by hematoxylin and eosin staining based assay; format: toxicity, organism-based; settings: in vivo; in short: as §1
# Mus musculus [22] = experiment: Toxicity in LmnaH222P/H222P mouse model of cardiomyopathy assessed as appearance of hemosiderin-laden macrophages in spleen at 3 to 6 mg/kg/day, po administered 6 days per week via gavage starting from 14 weeks of age up to 20 weeks of age by hematoxylin and eosin staining based assay; format: organism-based; settings: in vivo; in short: as §1
# Mus musculus [23] = experiment: Protective activity in LmnaH222P/H222P mouse model of cardiomyopathy assessed as mean survival days at 3 mg/kg, po administered 6 days per week via gavage starting from 10 weeks of age continued up to mouse death (reference value: 202 day); format: functional, Heart
# Mus musculus [24] = experiment: Protective activity in LmnaH222P/H222P mouse model of cardiomyopathy assessed as mean survival days at 6 mg/kg, po administered 6 days per week via gavage starting from 10 weeks of age continued up to mouse death (reference value: 202 day); format: functional, Heart
# [25] = biological target: Dual specificity mitogen-activated protein kinase kinase; MEK1/2 (Homo sapiens, UniProt P36507+Q02750); experiment: Inhibition of MEK1/2 in human HT-29 cells assessed as reduction in cell proliferation after 72 hrs by CellTiter-Glo assay; format: cell-based
# In short: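 HT-29 cells were plated at 2,000/well in DMEM or RPMI with 10% FBS and left overnight at 37°C, 5% CO2. Medium was replaced with compound at 3-fold dilutions from 3.3 µM to 4.5 nM. After 72 h, viability was read by CellTiter-Glo luminescence and IC50 calculated.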
structure (smiles),measurement,setting,value
"O=S1(=O)Nc2c(cc(F)c(F)c2Nc2ccc(I)cc2F)OCC(O)C(O)CC12CC2 (single isomer, unassigned; form 1)",Activity,[1],24.06
same,Activity,[2],22.93
same,Activity,Mus musculus [3],104.5 U/L
same,Activity,Mus musculus [4],113 U/L
same,Activity,Mus musculus [5],69.6 U/L
same,Activity,Mus musculus [6],69.6 U/L
same,Activity,Mus musculus [7],0.32 mg/L
same,Activity,Mus musculus [8],0.37 mg/L
same,Activity,Mus musculus [9],1372 U/L
same,Activity,Mus musculus [10],1086 U/L
same,Activity,Mus musculus [11],18.04 mg/dL
same,Activity,Mus musculus [12],19.12 mg/dL
same,Activity,Mus musculus [13],0.46 mg/dL
same,Activity,Mus musculus [14],0.46 mg/dL
same,Ratio,Mus musculus [15],19.66
same,Ratio,Mus musculus [16],20.77
same,Activity,Mus musculus [17],Non-Toxic
same,Activity,Mus musculus [18],Non-Toxic
same,Activity,Mus musculus [19],Non-Toxic
same,Activity,Mus musculus [20],Non-Toxic
same,Activity,Mus musculus [21],Non-Toxic
same,Activity,Mus musculus [22],Non-Toxic
same,MSD,Mus musculus [23],225 days
same,MSD,Mus musculus [24],225 days
same,IC50,[25],0.016 µM
